Compound activity: PubChem, several laboratories
In the library only some 2% were active in any assay of this set; here they are far more common.
LGR2 antag: Drosophila LGR2 receptor signaling inhibition; HEK293 LGR2, CRE-luciferase, bursicon-stimulated, 4 h; inhibition, % at 9.99 µM; 380,000 tested, 0.35% active;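 active = drop in luminescence signal, shown as inhibition above about 50% in the replicate tests, limit read from the data, passing the limit was not always enough; inconclusive = probably only some replicates passing the limit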;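 also: agonist challenge used bursicon conditioned medium at about half maximal strength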
XiGFP reactiv: X-chromosome reactivation activator | AID 743238 | XiGFP mouse fibroblasts, % GFP-positive cells imaging, 3 d; cells co-treated with 5-aza-dC sensitizer; scaled so ellipticine positive control = 100% | activation, % at 7.58 µM | 360,000 tested, 0.055% active;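 active = mean normalized replicate activation at least 10% and every replicate at or above 10%; inconclusive = only one of the two criteria met; inactive = mean below 10% and not all replicates reach 10%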
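System: SV40-immortalized XiGFP fibroblast cells, line 68-5-11 / Incubation: 3-day compound exposure, then 15 min fixation at room temperature / Compound: single concentration per compound, delivered by pin transfer / Buffer or medium: DMEM plus 5-aza-dC sensitizer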
TROY signal inh: TROY signaling inhibition | Q293 LMP1-TROYcd NF-kB luciferase reporter, 4 h | inhibition, % at 10 µM | 360,000 tested, 0.98% active | AID 1347056;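 active = compounds whose plate-normalised and pattern-corrected inhibition of the luciferase reporter signal at the single screening dose is 50% or more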
CaV13 FRET inh: Disruptors of the CACNA1D IQ motif to Ca2+-dependent inactivation inhibitor domain association, primary screening, Förster resonance energy transfer in intact living …; inhibition, % at 12.3 µM; HEK cells, CFP/YFP FRET ICDI-IQ, plate reader, 10 min; percent FRET-ratio fall versus neutral wells; 340,000 tested, 0.098% active;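 active = mean replicate inhibition of at least 30% and at least 1% of replicates passing that level; inconclusive = only one of the two criteria is met; inactive = neither criterion is met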
TWEAK Fn14 block: TWEAK-Fn14 signaling inhibition; TWEAK-stimulated Fn14 reporter cells, luciferase luminescence, 8 h; inhibition, % at 10 µM; 360,000 tested, 2% active; AID 1159606; in the data active = inhibition above about 50%
Numbers stand for hits.

How did CC1=NN(c2nc(-c3ccc(C)cc3)cs2)C(=O)C1N=Nc1ccccc1O (configuration not stated) do in these assays?
LGR2 antag: inactive; XiGFP reactiv: inactive; TROY signal inh: inactive; CaV13 FRET inh: inactive; TWEAK Fn14 block: 62

Results for COc1cccc(OCc2ccc(C(=O)NCC3CCCO3)cc2)c1 (configuration not stated) ?
LGR2 antag: inactive; XiGFP reactiv: inactive; TROY signal inh: 52; CaV13 FRET inh: inactive; TWEAK Fn14 block: 63

Results for Cc1ccc(/C=C2/SC(=S)N(c3ccc(S(=O)(=O)Nc4nccs4)cc3)C2=O)cc1 ?
LGR2 antag: inactive; XiGFP reactiv: inactive; TROY signal inh: 61; CaV13 FRET inh: inactive; TWEAK Fn14 block: 64

How did CCc1ccc2oc(-c3cc(N)ccc3O)nc2c1 do in these assays?
TROY signal inh: inactive; TWEAK Fn14 block: inactive

What do the screens show for `CC(C)CNC(=O)c1ccccc1NC(=O)CN(c1ccc2c(c1)OCCO2)S(C)(=O)=O`?
LGR2 antag: inactive; TROY signal inh: inactive; TWEAK Fn14 block: 90

How did CN(C)c1ncnc2c1ccn2C1OC(CO)C(O)C1O (configuration not stated) do in these assays?
LGR2 antag: inactive; XiGFP reactiv: inactive; TROY signal inh: inactive; CaV13 FRET inh: inactive; TWEAK Fn14 block: inactive

Results for Cc1ccc(CSc2nnc(-c3ccc4c(c3)OCO4)o2)cc1 ?
LGR2 antag: inactive; TROY signal inh: inactive; TWEAK Fn14 block: inactive

What do the screens show for `Cc1c(/C(O)=C2\C(=O)C(=O)N(CCCN(C)C)C2c2ccccc2)cnn1-c1ccccc1` (configuration not stated)?
LGR2 antag: inactive; XiGFP reactiv: inactive; TROY signal inh: 86; CaV13 FRET inh: inactive; TWEAK Fn14 block: 82

Results for Cc1ccc(N(C(=O)CNC(=O)c2ccco2)C(C(=O)NCC2CCCO2)c2ccccc2)cc1 (configuration not stated) ?
TROY signal inh: inactive; TWEAK Fn14 block: inactive

What do the screens show for `Cc1cc(C)n(-c2ccc(C(=O)Nc3ccc(S(=O)(=O)NCc4ccco4)cc3)cc2)n1`?
TROY signal inh: inactive; CaV13 FRET inh: inactive; TWEAK Fn14 block: 59

Results for CCN(CC)C(=O)CSc1ncnc2c1nnn2-c1ccc(F)cc1 ?
TROY signal inh: inactive; TWEAK Fn14 block: inactive

How did COC(=O)c1ccc(CSc2ncnc3c2nnn3-c2ccc(F)cc2)o1 do in these assays?
TROY signal inh: 55.3; TWEAK Fn14 block: inactive

Results for OC(CSc1c(Cl)cccc1Cl)CN1CCN(c2ccccc2F)CC1 (configuration not stated) ?
LGR2 antag: inactive; TROY signal inh: inactive; CaV13 FRET inh: inactive; TWEAK Fn14 block: inactive

What do the screens show for `Cc1ccc(N(Cc2cc(=O)[nH]c3ccccc23)C(=O)CCl)c(C)c1`?
LGR2 antag: inactive; XiGFP reactiv: inactive; TROY signal inh: inactive; CaV13 FRET inh: inactive; TWEAK Fn14 block: 63

Results for O=C(Nc1ccc2oc(-c3ccccc3)nc2c1)C1CCCO1 (configuration not stated) ?
LGR2 antag: inactive; XiGFP reactiv: inactive; TROY signal inh: inactive; CaV13 FRET inh: inactive; TWEAK Fn14 block: inactive

Results for Cc1nc2ccccn2c1C(=O)Nc1ccc2c(c1)OCCO2 ?
TROY signal inh: 67.5; CaV13 FRET inh: inactive; TWEAK Fn14 block: 85.0

Results for CCOC(=O)c1sc(N(Cc2ccccc2)C(=O)COC(=O)c2ccccc2O)nc1C ?
XiGFP reactiv: inactive; TROY signal inh: inactive; CaV13 FRET inh: inactive; TWEAK Fn14 block: inactive

Results for O=C(C[C@@H]1CC[C@H](NS(=O)(=O)c2ccc(F)cc2)[C@H](CO)O1)NCc1ccncn1 ?
LGR2 antag: inactive; XiGFP reactiv: inactive

How did COc1ccc2c3c([nH]c2c1)[C@@H](CO)N(C(=O)c1ccncc1)CC31CN(C(=O)C2CCC2)C1 do in these assays?
LGR2 antag: inactive; XiGFP reactiv: inactive

How did C[C@@H]1CN([C@@H](C)CO)C(=O)c2cc(C#CCN(C)C)cnc2O[C@@H]1CN(C)Cc1ccncc1 do in these assays?
LGR2 antag: inactive; XiGFP reactiv: inactive

How did Cc1cccc(OCc2nc(-c3ccccn3)n[nH]2)c1 do in these assays?
TROY signal inh: 61; TWEAK Fn14 block: inactive

How did CCC(C)(C)c1ccc(OCCCC[n+]2ccccc2)c(C(C)(C)CC)c1 do in these assays?
LGR2 antag: inactive; XiGFP reactiv: inactive; TROY signal inh: 51; CaV13 FRET inh: inactive; TWEAK Fn14 block: 79

How did C=CC[n+]1c(-c2ccc(C)cc2)csc1Nc1ccc(NC(C)=O)cc1 do in these assays?
LGR2 antag: inactive; XiGFP reactiv: inactive; TROY signal inh: inactive; CaV13 FRET inh: inactive; TWEAK Fn14 block: 51

What do the screens show for `CS(=O)(=O)N1CCN(c2ccc([N+](=O)[O-])c(NCc3ccccc3)c2)CC1`?
TWEAK Fn14 block: 75

How did NS(=O)(=O)c1ccc(NC(=O)C2COc3ccccc3O2)cc1 (configuration not stated) do in these assays?
CaV13 FRET inh: inactive

What do the screens show for `Cc1ccccc1NC(=S)NNC(=O)c1csc2c1CCC(C)C2` (configuration not stated)?
LGR2 antag: inactive; TROY signal inh: 80; CaV13 FRET inh: inactive; TWEAK Fn14 block: 87

Results for O=C1C=CC2C3C(=O)N(c4ccccc4)C(=O)C3C1N2Cc1ccccc1 (configuration not stated) ?
XiGFP reactiv: inactive; TROY signal inh: 55; CaV13 FRET inh: inactive; TWEAK Fn14 block: 95

What do the screens show for `CC(=O)C(=Cc1ccc(-c2ccccc2)cc1)C(=O)c1ccccc1`?
LGR2 antag: inactive; XiGFP reactiv: inactive; TROY signal inh: inactive; CaV13 FRET inh: inactive; TWEAK Fn14 block: 55

Results for C[C@@H]1CN([C@@H](C)CO)C(=O)c2cc(-c3ccccc3F)cnc2O[C@@H]1CN(C)C(=O)C1CC1 ?
LGR2 antag: inactive; XiGFP reactiv: inactive

Results for CCc1ccc(-c2cc(C)no2)cc1S(=O)(=O)N1CC(=O)Nc2ccccc21 ?
LGR2 antag: inactive; XiGFP reactiv: inactive; TROY signal inh: inactive; CaV13 FRET inh: inactive; TWEAK Fn14 block: inactive

What do the screens show for `CCCNC(=O)N1CC2(CCN(Cc3ccccn3)CC2)c2c(n(C)c3cc(OC)ccc23)[C@@H]1CO`?
LGR2 antag: inactive; XiGFP reactiv: inactive

Results for C=CCOC(=O)C1=C(C)N=c2s/c(=C3\C(=O)N(CC(=O)O)c4ccccc43)c(=O)n2C1c1ccc(OC)cc1 (configuration not stated) ?
LGR2 antag: inactive; XiGFP reactiv: inactive; TROY signal inh: inactive; CaV13 FRET inh: inactive; TWEAK Fn14 block: 59

How did Cc1ccc(S(=O)(=O)Nc2ccc3c(c2)C(=O)N([C@@H](C)CO)C[C@@H](C)[C@H](CN(C)S(=O)(=O)c2cn(C)cn2)OCCCC[C@@H](C)O3)cc1 do in these assays?
LGR2 antag: inactive; XiGFP reactiv: inactive

What do the screens show for `CCN(CC)c1ccc(/C=N/n2nnnc2N)c(O)c1`?
TROY signal inh: inactive; CaV13 FRET inh: inactive; TWEAK Fn14 block: inactive
